DNMT1 block: blocks human DNA methyltransferase DNMT1; AID 588458; DNMT1 molecular beacon, Hinp1I cleavage, fluorescence; inhibition (reported as % activation of signal), % at 10 µM; P26358; actives 0.83% (n = 360,000); in the data active means inhibition above about 50%
Rpn11 block: blocks the human proteasome subunit Rpn11 | O00487 | human 26S proteasome, Ub4-pepOG fluorescence polarization; 20S core pre-blocked with epoxomicin | inhibition, % at 20 µM | actives 0.59% (n = 360,000) | AID 588493;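 active means inhibition at 20 µM, scaled to each plate's controls, above about 33%, limit read from the data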
Scp1 inh: blocks human Scp-1 phosphatase activity; Q9GZU7; Recombinant Scp1, phosphopeptide, malachite green phosphate absorbance; inhibition, % at 20 µM; actives 0.88% (n = 340,000);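 active means inhibition above about 50% at 20 µM, limit read from the data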;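 further: plate controls were DMSO wells with enzyme for no effect and wells lacking enzyme for full effect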
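Times: enzyme reaction 45 min at room temperature, colour 5 min, stabilisation 30 min. Material: SCP-1 catalytic fragment, aa 76-261. Medium: Acidic Tris acetate buffer with magnesium and detergent. Signal: colorimetric free-phosphate detection, absorbance 630 nm. Read-out basis: % inhibition of SCP-1 phosphate liberation. Reagent: Phosphorylated 17-residue peptide substrate.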
LMPTP inh: blocks human LMPTP phosphatase; AID 651560; P24666; inhibition, % at 20 µM; recombinant LMPTP-A, OMFP fluorogenic substrate, fluorescence intensity; actives 0.22% (n = 360,000);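 active means compounds that cut the enzyme signal by at least half of the control window in the single-dose screen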;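 further: plate controls were DMSO wells with enzyme plus substrate for no effect and substrate without enzyme for full effect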
Target sequence (P24666 whole entry, looked up): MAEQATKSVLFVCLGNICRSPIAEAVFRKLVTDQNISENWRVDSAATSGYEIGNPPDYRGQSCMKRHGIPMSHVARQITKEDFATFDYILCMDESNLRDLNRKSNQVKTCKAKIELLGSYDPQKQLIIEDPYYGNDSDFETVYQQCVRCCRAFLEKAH
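Assay system: LMPTP-A phosphatase enzyme | Input: 0.625 nM enzyme | Also added: Fluorogenic phosphatase substrate OMFP at 400 µM final | Compound dosing: One test concentration per compound, 20 µM, with 3% DMSO overall | Schedule: 50 min enzyme reaction at room temperature, protected from light | Signal: Fluorescence intensity | Benchmarks: no-enzyme and uninhibited controls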
STEP block: inhibitors of human striatal-enriched phosphatase STEP; actives 0.25% (n = 360,000); recombinant STEP, OMFP fluorogenic substrate, fluorescence; inhibition, % at 20 µM; AID 588621;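 active means inhibition at 20 µM, scaled per plate between control wells, above about 37%, limit read from the data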;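 further: 0% = DMSO with enzyme and substrate and 100% = substrate only without enzyme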
Target sequence (P54829 whole entry, looked up): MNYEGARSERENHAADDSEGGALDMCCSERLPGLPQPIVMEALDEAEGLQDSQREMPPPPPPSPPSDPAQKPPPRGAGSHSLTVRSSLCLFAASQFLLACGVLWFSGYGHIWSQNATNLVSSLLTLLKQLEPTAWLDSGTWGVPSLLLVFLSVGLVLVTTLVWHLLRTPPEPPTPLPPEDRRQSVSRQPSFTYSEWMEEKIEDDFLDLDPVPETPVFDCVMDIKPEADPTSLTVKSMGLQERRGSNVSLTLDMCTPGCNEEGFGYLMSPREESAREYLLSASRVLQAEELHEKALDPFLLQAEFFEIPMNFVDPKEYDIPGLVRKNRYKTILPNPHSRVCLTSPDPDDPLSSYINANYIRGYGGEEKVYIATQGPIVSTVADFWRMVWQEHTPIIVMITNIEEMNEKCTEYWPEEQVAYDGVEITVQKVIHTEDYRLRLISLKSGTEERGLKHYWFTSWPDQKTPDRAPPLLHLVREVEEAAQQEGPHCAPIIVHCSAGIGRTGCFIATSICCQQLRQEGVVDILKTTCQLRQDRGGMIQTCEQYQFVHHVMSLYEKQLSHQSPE
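medium = Bis-Tris buffer pH 6.0, 2.5 mM DTT, 0.005% Tween 20 | test system = STEP (striatal-enriched tyrosine phosphatase) enzyme, cell-free | measure = normalized % inhibition | compound dosing = 20 µM, 1% DMSO | also added = 25 µM OMFP | schedule = reaction 20 min, ambient temperature | measured by = fluorescence read at 480 nm ex / 540 nm em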
STEP inh conf: STEP (human) phosphatase inhibition, single concentration confirmation; inhibition, % at 20 µM; actives 32% (n = 520); shares compounds with STEP block; recombinant STEP, OMFP fluorogenic substrate, fluorescence; call rule not given here;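 further: 0% = enzyme with substrate plus DMSO and 100% = substrate without enzyme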
* hit, by the source's call; x = no result given. A selection: hits, their analogues and other compounds. The true share with any hit is near 2%.

SMILES	DNMT1 block	Rpn11 block	Scp1 inh	LMPTP inh	STEP block	STEP inh conf
CC(C)c1ccc(N2C(=O)C(Cl)=C(N3CCOCC3)C2=O)cc1	-0.3	-4.5	-7.1	0.8	42.2*	-7.1
CCOc1ccc(S(=O)(=O)NCCC(=O)OCC(=O)Nc2cc(C)on2)cc1	8.5	-4.0	-4.1	-0.6	1.0	x
CC1CCN(c2c([N+](=O)[O-])c(=O)oc3ccccc23)CC1	1.1	-38.6	-7.8	-1.4	53.0*	1.5
OCCN1CCN(C(=S)c2ccc(Br)cc2)CC1	1.2	-1.7	2.2	-1.2	84.0*	39.5*
O=C(NCCCn1ccnc1)C(Cc1ccccc1)N1C(=O)c2ccccc2C1=O (stereo unspecified)	1.4	-9.0	0.4	-0.9	48.3*	35.7*
CCCn1ccnc1SCC(=O)Nc1c(C)n(C)n(-c2ccccc2)c1=O	2.2	4.6	-6.1	-2.3	-5.0	x
Cc1cc(C)c(NC(=S)NCC2CCN(C(C)c3ccccc3)C2)c(C)c1 (stereo unspecified)	-4.6	-7.8	-7.9	0.9	95.4*	82.7*
Cc1ccc(COc2ccc(CNCCCN3CCCCCC3=O)cc2)cc1	0.7	5.3	0.7	-2.6	75.4*	8.1
Cc1cccc2c(C(=O)N3CCN(c4ccccn4)CC3)cc(-c3cccc(Br)c3)nc12	-9.7	10.9	-1.3	5.9	69.0*	18.5
O=C1C(Cl)=C(N2CCOCC2)C(=O)N1c1ccc(Br)cc1	-3.1	-1.3	0.1	1.1	6.8	x
CCOC(=O)N1CCN(C(=O)C2CC(c3ccccc3OC)=NO2)CC1 (stereo unspecified)	0.8	0.4	-2.7	-1.1	1.8	x
Fc1cccc(Cc2c(-c3ccccc3)nc3c4ccccc4ccn23)c1	x	x	x	4.6	x	x
CCOc1ccc(C(=O)Nc2cc(-c3nc4ccccc4[nH]3)ccc2Cl)cc1[N+](=O)[O-]	-13.1	-30.2	6.8	1.9	53.9*	46.8*
COCCN(C(=S)Nc1ccc(OC)c(Cl)c1)C1CCN(C(C)C)CC1	-0.3	-1.3	-1.0	-1.6	70.6*	20.3
CCc1ccc(NC(=S)Nc2ccc3[nH]c(=O)[nH]c3c2)cc1	0.4	-0.4	-0.7	1.4	2.8	x
COc1c(O)cc2c(c1O)C1OC(CO)C(O)C(O)C1OC2=O (stereo unspecified)	-2.2	-8.9	-11.3	-0.8	-0.4	x
COc1ccc(CN(C(=O)c2cc3ccccc3oc2=O)C2CCS(=O)(=O)C2)cc1OC (stereo unspecified)	0.8	-2.0	-5.8	-1.1	-4.3	x
CC(=O)Nc1ccccc1-c1nc2ccccc2nc1OCC(=O)c1ccc(Cl)cc1	-2.2	-1.5	-4.4	-0.7	56.8*	-3.0
O=C(Nc1nnc(-c2ccc(Cl)cc2)o1)c1nc2ccccc2s1	-12.2	18.7	-9.8	15.1	72.1*	5.2
O=C(Oc1ccc(/C=N/NC(=O)c2ccccn2)cc1)c1ccc(Br)cc1	26.3	1.0	-6.0	55.0*	54.8*	1.1
CCn1c(SCC(=O)N/N=C/C=C\c2ccccc2[N+](=O)[O-])nc2ccccc21	-3.9	-4.1	-7.0	1.8	51.8*	19.0
COc1ccc(N2CC(NC(=O)N3CCN(C(=O)c4ccco4)CC3)CC2=O)cc1OC (stereo unspecified)	0.8	-7.7	-0.6	-0.8	4.6	x
COc1ccccc1C(=O)NC(=O)COC(=O)CCS(=O)(=O)c1ccc(C)cc1	8.7	3.7	-8.2	-1.6	0.2	x
NC(=NCc1ccc2c(c1)OCO2)NC(=O)c1ccccc1	-7.9	3.0	14.7	21.6	70.3*	34.7*
CC1(C)Cc2c(sc(NC(=O)C(=O)NCCCN3CCOCC3)c2C(N)=O)CO1	1.4	1.1	-4.0	-2.2	40.4*	13.3
SMILES	DNMT1 block	Rpn11 block	Scp1 inh	LMPTP inh	STEP block	STEP inh conf
O=C(C[n+]1cccc2ccccc21)c1ccc([N+](=O)[O-])cc1	-2.5	3.5	-2.5	3.3	-4.3	x
COC(=O)[C@H](Cc1ccccc1)NC(=O)NCCc1ccc(F)cc1	3.2	-1.1	16.9	2.1	1.1	x
O=C(CCCN1C(=O)/C(=C/c2cccs2)SC1=S)Nc1cc([N+](=O)[O-])ccc1O	-1.2	-6.5	-5.3	-0.1	1.0	x
OC[C@@H]1CN(CCNc2ccccc2)C[C@H](n2cnc3c(NCc4ccncc4)ncnc32)O1	-2.8	-0.6	x	-1.5	0.5	x
COc1ccc(NS(=O)(=O)c2cccc(C(=O)N/N=C/c3ccc(O)cc3)c2)cc1	-0.4	-1.6	-6.9	-0.3	-3.1	x
CCc1ccc(C2CC3C(CN2S(=O)(=O)c2ccc(C)cc2)C(=O)CC(c2ccc(CC)cc2)N3S(=O)(=O)c2ccc(C)cc2)cc1 (stereo unspecified)	x	x	x	1.3	x	x
C[C@@H]1CCCCO[C@@H](CN(C)S(=O)(=O)c2ccccc2)[C@@H](C)CN([C@H](C)CO)C(=O)c2cc(N(C)C)ccc2O1	-4.2	-11.6	x	-2.3	0.2	x
COc1ccc(NC(=S)N(CCC(C)C)C2CCN(C(C)C)CC2)cc1Cl	1.6	-11.8	-5.7	1.7	97.6*	79.0*
COc1cccc(C(NC(C)=O)c2nc(-c3cnn(C)c3)cs2)c1 (stereo unspecified)	0.7	-2.4	x	0.1	-3.6	x
O=C(CSc1nnnn1-c1ccccc1)Nc1nsc(-c2ccccc2)n1	-0.9	-5.2	0.8	-0.1	0.1	x
COc1ccc(NC(=S)NCCN2CCC(C)CC2)cc1Cl	-42.5	-2.6	-4.1	-1.0	90.0*	79.2*
N/C(=N\OC(=O)CCCc1ccccc1)c1cccc([N+](=O)[O-])c1	-2.8	18.1	-9.6	1.5	55.2*	14.6
O=C(N/N=C/C(Cl)=C/c1ccc([N+](=O)[O-])cc1)C(=O)Nc1cccc(C(=O)O)c1	-3.8	-1.1	12.3	0.4	46.3*	4.0
CCOC(=O)C1(Cc2cccc(F)c2)CCN(C(=O)Cn2cnnn2)CC1	-0.7	0.4	-2.7	0.4	-2.6	x
CN(C)CCNS(=O)(=O)c1ccc2c3c(cccc13)C(=O)N2	2.3	-5.3	-2.0	8.9	1.6	x
CC(C)C[C@H]1CN(CCCC[C@H]2CNC(=O)C(=O)N2Cc2ccccc2)C(=O)C(=O)N1CC1CCCCC1	x	x	x	-1.8	x	x
CCCC(=O)Nc1cc(-c2nn(C)c(=O)c3ccccc23)ccc1N1CCOCC1	9.5	-3.0	23.1	-2.0	42.1*	8.7
COC(=O)c1ccccc1CSc1nsc(/C=C/N(C)C)c1C#N	-22.8	x	-10.1	4.1	85.7*	102.9*
CCOc1ccc(S(=O)(=O)NCC2CCCO2)c2ccccc12 (stereo unspecified)	-6.6	1.0	-9.5	-0.3	-0.8	x
O=C(CNc1cccc2ccccc12)N/N=C/C=C/c1ccco1	-17.8	2.7	-8.1	5.1	0.7	x
Cc1ccc(NC(=S)NCC2CCN(C(C)c3ccccc3)C2)cc1 (stereo unspecified)	0.1	-4.1	-10.4	0.6	47.1*	9.8
CCCCn1c(N)c(-c2nc3ccccc3s2)c2c([N+](=O)[O-])nn(CC)c(=O)c21	0.5	3.3	-1.8	0.0	1.7	x
COc1ccccc1Nc1ccc([N+](=O)[O-])cc1N	-7.9	9.4	3.8	2.7	46.8*	40.1*
